Results published in ChEMBL document CHEMBL5214907 (J Med Chem, 2021).
Active and inactive are the calls of the source. No cut-off for these calls is given here.

Key:
[1] = molecular target: Neuronal acetylcholine receptor; alpha2/beta4 (Homo sapiens, UniProt P30926+Q15822); experiment: Inhibition of human alpha2beta4 nAChR expressed in xenopus oocytes assessed as inhibition of Ach- induced response at -70 mV holding potential and measured for 1 to 5 days in presence of Ach stimulation by voltage-clamp based electrophysiological method; assay type: cell-based, Oocyte
Method in brief: (§1)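 Xenopus oocytes expressing cloned rat or human nAChR subtypes, recorded 1–5 d after injection. Held at −70 mV at room temperature and pulsed with ACh for 1 s every 60 s while peptide was flowed on. Where noted, Ba²⁺ replaced Ca²⁺ to limit current run-up after block. Values from 3–5 separate oocytes.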

[2] = molecular target: Neuronal acetylcholine receptor; alpha9/alpha10 (Homo sapiens, UniProt Q9GZZ6+Q9UGM1); experiment: Inhibition of human alpha9alpha10 nAChR expressed in xenopus oocytes assessed as inhibition of Ach- induced response at -70 mV holding potential and measured for 1 to 5 days in presence of Ach stimulation by voltage-clamp based electrophysiological method; assay type: cell-based, Oocyte
Method in brief: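 Two-electrode voltage clamp on Xenopus oocytes expressing human α9α10, recorded 1–5 d after injection. Held at −70 mV at room temperature in Ca²⁺-containing ND-96. A 1 s pulse of 100 µM ACh was given every 60 s and peptide was flowed on. IC50 with 95% CI from 3–5 separate oocytes.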

[3] = molecular target: Neuronal acetylcholine receptor; alpha2/beta2 (Rattus norvegicus, UniProt P12389+P12390); experiment: Inhibition of rat alpha2beta2 nAChR expressed in xenopus oocytes assessed as inhibition of Ach- induced response at -70 mV holding potential and measured for 1 to 5 days in presence of Ach stimulation by voltage-clamp based electrophysiological method; assay type: cell-based, Oocyte; method in brief: as §1
[4] = molecular target: Neuronal acetylcholine receptor; alpha4/beta4 (Homo sapiens, UniProt P30926+P43681); experiment: Inhibition of human alpha4beta4 nAChR expressed in xenopus oocytes assessed as inhibition of Ach- induced response at -70 mV holding potential and measured for 1 to 5 days in presence of Ach stimulation by voltage-clamp based electrophysiological method; assay type: cell-based, Oocyte; method in brief: as §1
[5] = molecular target: Nicotinic acetylcholine receptor alpha6/alpha3/beta4 (Homo sapiens, UniProt P30926+P32297+Q15825); experiment: Inhibition of human alpha6/alpha3beta4 nAChR expressed in xenopus oocytes assessed as inhibition of Ach- induced response at -70 mV holding potential and measured for 1 to 5 days in presence of Ach stimulation by voltage-clamp based electrophysiological method; assay type: cell-based, Oocyte; method in brief: as §1
[6] = molecular target: Neuronal acetylcholine receptor; alpha3/beta2 (Rattus norvegicus, UniProt P04757+P12390); experiment: Inhibition of rat alpha3beta2 nAChR expressed in xenopus oocytes assessed as inhibition of Ach- induced response at -70 mV holding potential and measured for 1 to 5 days in presence of Ach stimulation by voltage-clamp based electrophysiological method; assay type: cell-based, Oocyte; method in brief: as §1
[7] = molecular target: Neuronal acetylcholine receptor subunit alpha-7 (Rattus norvegicus, UniProt Q05941); experiment: Inhibition of rat alpha7 nAChR expressed in xenopus oocytes assessed as inhibition of Ach- induced response at -70 mV holding potential and measured for 1 to 5 days in presence of Ach stimulation by voltage-clamp based electrophysiological method; assay type: cell-based, Oocyte; method in brief: as §1
[8] = molecular target: Nicotinic acetylcholine receptor alpha9/alpha10 (Rattus norvegicus, UniProt P43144+Q9JLB5); assay type: cell-based, Oocyte
[9] = molecular target: Neuronal acetylcholine receptor; alpha3/beta4 (Homo sapiens, UniProt P30926+P32297); experiment: Inhibition of human alpha3beta4 nAChR expressed in xenopus oocytes assessed as inhibition of Ach- induced response at -70 mV holding potential and measured for 1 to 5 days in presence of Ach stimulation by voltage-clamp based electrophysiological method; assay type: cell-based, Oocyte; method in brief: as §1
[10] = molecular target: Neuronal acetylcholine receptor; alpha3/beta2 (Homo sapiens, UniProt P17787+P32297); experiment: Inhibition of human alpha3beta2 nAChR expressed in xenopus oocytes assessed as inhibition of Ach- induced response at -70 mV holding potential and measured for 1 to 5 days in presence of Ach stimulation by voltage-clamp based electrophysiological method; assay type: cell-based, Oocyte; method in brief: as §1
[11] = Inhibition of human alpha6/alpha3beta2beta3 nAChR expressed in xenopus oocytes assessed as inhibition of Ach- induced response at -70 mV holding potential and measured for 1 to 5 days in presence of Ach stimulation by voltage-clamp based electrophysiological method; assay type: cell-based; settings: Oocyte; method in brief: as §1
Mus musculus = experiment: Analgesic activity against oxaliplatin-induced peripheral neuropathic pain mouse model assessed as reversal of oxaliplatin-induced cold allodynia by measuring withdrawal latency at 4 to 40 microg/kg, sc for 22 days (5 days per week) and measured after 24 hrs post-injection by cold-plate test chamber analysis; assay type: functional, organism-based; settings: dose 4-40 µg/kg, time 22.0 day
Method in brief: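 Mice, 8 per group. Oxaliplatin 3.5 mg/kg i.p. and peptide 4 or 40 µg/kg s.c., both in sterile 0.9% NaCl, given daily Wed–Fri and Mon–Tue through day 22; controls received saline. Cold allodynia tested on days 8, 15 and 22, 24 h after the last injection. Cold plate: 2–5 min acclimation at 23 °C, then cooled 10 °C/min until both forepaws lifted with shaking or licking. Mean ± SEM versus vehicle.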

[12] = molecular target: Neuronal acetylcholine receptor; alpha4/beta4 (Rattus norvegicus, UniProt P09483+P12392); experiment: Inhibition of rat alpha4beta4 nAChR expressed in xenopus oocytes assessed as inhibition of Ach- induced response at -70 mV holding potential and measured for 1 to 5 days in presence of Ach stimulation by voltage-clamp based electrophysiological method; assay type: cell-based, Oocyte; method in brief: as §1
[13] = molecular target: Neuronal acetylcholine receptor; alpha3/beta4 (Rattus norvegicus, UniProt P04757+P12392); experiment: Inhibition of rat alpha3beta4 nAChR expressed in xenopus oocytes assessed as inhibition of Ach- induced response at -70 mV holding potential and measured for 1 to 5 days in presence of Ach stimulation by voltage-clamp based electrophysiological method; assay type: cell-based, Oocyte; method in brief: as §1
[14] = molecular target: Neuronal acetylcholine receptor; alpha2/beta4 (Rattus norvegicus, UniProt P12389+P12392); experiment: Inhibition of rat alpha2beta4 nAChR expressed in xenopus oocytes assessed as inhibition of Ach- induced response at -70 mV holding potential and measured for 1 to 5 days in presence of Ach stimulation by voltage-clamp based electrophysiological method; assay type: cell-based, Oocyte; method in brief: as §1
[15] = molecular target: Neuronal acetylcholine receptor; alpha4/beta2 (Rattus norvegicus, UniProt P09483+P12390); experiment: Inhibition of rat alpha4beta2 nAChR expressed in xenopus oocytes assessed as inhibition of Ach- induced response at -70 mV holding potential and measured for 1 to 5 days in presence of Ach stimulation by voltage-clamp based electrophysiological method; assay type: cell-based, Oocyte; method in brief: as §1
[16] = molecular target: Neuronal acetylcholine receptor subunit alpha-7 (Homo sapiens, UniProt P36544); experiment: Inhibition of human alpha7 nAChR expressed in xenopus oocytes assessed as inhibition of Ach- induced response at -70 mV holding potential and measured for 1 to 5 days in presence of Ach stimulation by voltage-clamp based electrophysiological method; assay type: cell-based, Oocyte; method in brief: as §1
[17] = molecular target: Nicotinic acetylcholine receptor alpha6/alpha3/beta4 (Rattus norvegicus, UniProt P04757+P12392+P43143); experiment: Inhibition of rat alpha6/alpha3beta4 nAChR expressed in xenopus oocytes assessed as inhibition of Ach- induced response at -70 mV holding potential and measured for 1 to 5 days in presence of Ach stimulation by voltage-clamp based electrophysiological method; assay type: cell-based, Oocyte; method in brief: as §1
[18] = Inhibition of human alpha1beta1deltaepsilon nAChR expressed in xenopus oocytes assessed as inhibition of Ach- induced response at -70 mV holding potential and measured for 1 to 5 days in presence of Ach stimulation by voltage-clamp based electrophysiological method; assay type: cell-based; settings: Oocyte; method in brief: as §1
[19] = molecular target: Nicotinic acetylcholine receptor alpha6/alpha3/beta2/beta3 (Rattus norvegicus, UniProt P04757+P12390+P12391+P43143); experiment: Inhibition of rat alpha6/alpha3beta2beta3 nAChR expressed in xenopus oocytes assessed as inhibition of Ach- induced response at -70 mV holding potential and measured for 1 to 5 days in presence of Ach stimulation by voltage-clamp based electrophysiological method; assay type: cell-based, Oocyte; method in brief: as §1
[20] = molecular target: Neuronal acetylcholine receptor; alpha2/beta2 (Homo sapiens, UniProt P17787+Q15822); experiment: Inhibition of human alpha2beta2 nAChR expressed in xenopus oocytes assessed as inhibition of Ach- induced response at -70 mV holding potential and measured for 1 to 5 days in presence of Ach stimulation by voltage-clamp based electrophysiological method; assay type: cell-based, Oocyte; method in brief: as §1
[21] = molecular target: Neuronal acetylcholine receptor; alpha4/beta2 (Homo sapiens, UniProt P17787+P43681); experiment: Inhibition of human alpha4beta2 nAChR expressed in xenopus oocytes assessed as inhibition of Ach- induced response at -70 mV holding potential and measured for 1 to 5 days in presence of Ach stimulation by voltage-clamp based electrophysiological method; assay type: cell-based, Oocyte; method in brief: as §1

Neuronal acetylcholine receptor; alpha9/alpha10, sequence (Q9UGM1 whole entry): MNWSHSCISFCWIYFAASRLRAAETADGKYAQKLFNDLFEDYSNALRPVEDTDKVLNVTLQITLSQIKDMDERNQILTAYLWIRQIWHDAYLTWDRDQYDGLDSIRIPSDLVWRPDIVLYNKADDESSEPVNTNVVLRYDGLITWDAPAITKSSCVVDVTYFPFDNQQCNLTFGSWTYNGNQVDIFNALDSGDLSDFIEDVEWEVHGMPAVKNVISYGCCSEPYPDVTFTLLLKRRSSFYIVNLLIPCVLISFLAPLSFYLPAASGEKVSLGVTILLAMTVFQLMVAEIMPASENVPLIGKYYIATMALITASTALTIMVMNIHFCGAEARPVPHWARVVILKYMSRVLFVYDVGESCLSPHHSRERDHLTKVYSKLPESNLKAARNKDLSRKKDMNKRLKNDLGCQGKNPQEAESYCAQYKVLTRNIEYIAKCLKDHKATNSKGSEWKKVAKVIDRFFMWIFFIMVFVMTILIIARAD
Neuronal acetylcholine receptor; alpha9/alpha10, sequence (Q9GZZ6 whole entry): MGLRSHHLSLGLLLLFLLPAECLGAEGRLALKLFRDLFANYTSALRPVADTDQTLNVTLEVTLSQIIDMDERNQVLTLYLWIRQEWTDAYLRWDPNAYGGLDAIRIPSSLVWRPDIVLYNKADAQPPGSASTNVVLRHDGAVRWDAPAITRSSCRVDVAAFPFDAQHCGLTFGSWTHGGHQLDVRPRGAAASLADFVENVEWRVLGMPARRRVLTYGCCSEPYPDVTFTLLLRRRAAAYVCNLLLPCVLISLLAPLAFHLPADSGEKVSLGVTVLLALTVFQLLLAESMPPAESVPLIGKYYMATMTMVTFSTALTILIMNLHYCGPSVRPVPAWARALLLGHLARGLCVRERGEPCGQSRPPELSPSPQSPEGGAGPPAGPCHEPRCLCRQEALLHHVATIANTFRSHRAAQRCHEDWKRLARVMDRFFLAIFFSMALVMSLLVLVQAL
Nicotinic acetylcholine receptor alpha9/alpha10, sequence (P43144 whole entry): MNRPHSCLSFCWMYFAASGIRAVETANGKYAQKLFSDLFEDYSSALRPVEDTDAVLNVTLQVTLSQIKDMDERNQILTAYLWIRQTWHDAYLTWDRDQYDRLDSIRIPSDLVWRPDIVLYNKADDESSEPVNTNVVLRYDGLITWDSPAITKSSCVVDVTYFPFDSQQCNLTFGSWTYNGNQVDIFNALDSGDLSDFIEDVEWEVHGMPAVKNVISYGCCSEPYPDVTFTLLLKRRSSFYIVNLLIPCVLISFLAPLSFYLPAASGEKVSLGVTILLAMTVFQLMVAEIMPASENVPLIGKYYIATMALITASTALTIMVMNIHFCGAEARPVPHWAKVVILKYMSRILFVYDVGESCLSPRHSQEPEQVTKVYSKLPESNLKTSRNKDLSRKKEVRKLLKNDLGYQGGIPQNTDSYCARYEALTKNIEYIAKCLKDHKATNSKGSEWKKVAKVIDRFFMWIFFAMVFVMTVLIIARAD
Nicotinic acetylcholine receptor alpha9/alpha10, sequence (Q9JLB5 whole entry): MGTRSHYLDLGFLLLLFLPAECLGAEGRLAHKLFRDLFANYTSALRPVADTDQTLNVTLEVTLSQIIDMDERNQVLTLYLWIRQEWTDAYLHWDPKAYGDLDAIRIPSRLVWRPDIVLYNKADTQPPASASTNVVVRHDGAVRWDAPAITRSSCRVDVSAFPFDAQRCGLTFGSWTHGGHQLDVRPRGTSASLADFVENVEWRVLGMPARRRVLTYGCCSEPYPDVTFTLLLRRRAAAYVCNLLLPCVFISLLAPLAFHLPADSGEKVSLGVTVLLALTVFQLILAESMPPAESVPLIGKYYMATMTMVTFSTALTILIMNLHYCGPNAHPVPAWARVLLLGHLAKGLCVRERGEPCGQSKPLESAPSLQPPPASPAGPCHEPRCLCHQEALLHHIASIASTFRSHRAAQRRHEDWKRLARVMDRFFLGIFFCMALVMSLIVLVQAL
Neuronal acetylcholine receptor; alpha4/beta2 (Rattus norvegicus, UniProt P09483+P12390), sequence (P09483 whole entry): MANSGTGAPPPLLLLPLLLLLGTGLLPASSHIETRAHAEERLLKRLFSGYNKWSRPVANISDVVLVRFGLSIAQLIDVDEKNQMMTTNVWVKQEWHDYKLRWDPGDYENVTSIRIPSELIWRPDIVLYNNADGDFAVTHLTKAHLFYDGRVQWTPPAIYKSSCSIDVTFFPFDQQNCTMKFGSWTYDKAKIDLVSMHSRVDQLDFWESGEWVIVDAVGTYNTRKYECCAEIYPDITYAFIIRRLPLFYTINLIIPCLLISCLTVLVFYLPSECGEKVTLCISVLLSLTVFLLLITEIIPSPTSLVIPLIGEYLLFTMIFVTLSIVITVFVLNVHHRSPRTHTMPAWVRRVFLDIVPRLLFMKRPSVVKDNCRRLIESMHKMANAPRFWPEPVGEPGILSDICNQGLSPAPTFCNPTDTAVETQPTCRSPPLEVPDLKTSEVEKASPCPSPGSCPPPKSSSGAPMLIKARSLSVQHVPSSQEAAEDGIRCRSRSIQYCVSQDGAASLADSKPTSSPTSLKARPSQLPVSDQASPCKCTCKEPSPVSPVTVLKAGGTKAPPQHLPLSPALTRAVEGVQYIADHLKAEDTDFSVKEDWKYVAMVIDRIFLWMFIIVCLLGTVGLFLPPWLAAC
Neuronal acetylcholine receptor; alpha4/beta2 (Rattus norvegicus, UniProt P09483+P12390), sequence (P12390 whole entry): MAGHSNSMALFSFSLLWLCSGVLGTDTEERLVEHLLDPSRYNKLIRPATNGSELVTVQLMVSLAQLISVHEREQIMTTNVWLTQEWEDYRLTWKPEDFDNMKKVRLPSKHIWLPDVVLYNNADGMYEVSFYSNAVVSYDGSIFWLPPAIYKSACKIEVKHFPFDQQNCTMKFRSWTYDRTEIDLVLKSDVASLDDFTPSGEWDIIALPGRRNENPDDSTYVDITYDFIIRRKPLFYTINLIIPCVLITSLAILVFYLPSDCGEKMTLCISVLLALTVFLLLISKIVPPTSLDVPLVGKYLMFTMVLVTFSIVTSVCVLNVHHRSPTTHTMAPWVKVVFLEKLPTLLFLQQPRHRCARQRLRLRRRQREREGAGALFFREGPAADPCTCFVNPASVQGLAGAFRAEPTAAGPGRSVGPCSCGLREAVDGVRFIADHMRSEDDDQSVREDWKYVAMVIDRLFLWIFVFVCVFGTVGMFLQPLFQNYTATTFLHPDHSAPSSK
Neuronal acetylcholine receptor; alpha4/beta4 (Rattus norvegicus, UniProt P09483+P12392), sequence (P09483 whole entry): as the sequence (P09483 whole entry) above
Neuronal acetylcholine receptor; alpha4/beta4 (Rattus norvegicus, UniProt P09483+P12392), sequence (P12392 whole entry): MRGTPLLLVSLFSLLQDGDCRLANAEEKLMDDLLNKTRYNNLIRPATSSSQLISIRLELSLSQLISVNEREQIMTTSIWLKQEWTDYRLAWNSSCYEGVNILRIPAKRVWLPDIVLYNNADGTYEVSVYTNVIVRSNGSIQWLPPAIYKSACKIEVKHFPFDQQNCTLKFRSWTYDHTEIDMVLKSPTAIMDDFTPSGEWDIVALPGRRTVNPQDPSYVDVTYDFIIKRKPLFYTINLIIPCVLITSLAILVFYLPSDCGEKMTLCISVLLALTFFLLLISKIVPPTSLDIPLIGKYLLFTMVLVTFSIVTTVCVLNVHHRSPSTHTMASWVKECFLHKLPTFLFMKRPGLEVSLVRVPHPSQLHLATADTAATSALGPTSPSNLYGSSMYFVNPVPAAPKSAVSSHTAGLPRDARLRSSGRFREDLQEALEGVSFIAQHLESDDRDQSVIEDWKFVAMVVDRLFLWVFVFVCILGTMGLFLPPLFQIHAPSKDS
Neuronal acetylcholine receptor subunit alpha-7 (Homo sapiens, UniProt P36544), sequence (P36544 whole entry): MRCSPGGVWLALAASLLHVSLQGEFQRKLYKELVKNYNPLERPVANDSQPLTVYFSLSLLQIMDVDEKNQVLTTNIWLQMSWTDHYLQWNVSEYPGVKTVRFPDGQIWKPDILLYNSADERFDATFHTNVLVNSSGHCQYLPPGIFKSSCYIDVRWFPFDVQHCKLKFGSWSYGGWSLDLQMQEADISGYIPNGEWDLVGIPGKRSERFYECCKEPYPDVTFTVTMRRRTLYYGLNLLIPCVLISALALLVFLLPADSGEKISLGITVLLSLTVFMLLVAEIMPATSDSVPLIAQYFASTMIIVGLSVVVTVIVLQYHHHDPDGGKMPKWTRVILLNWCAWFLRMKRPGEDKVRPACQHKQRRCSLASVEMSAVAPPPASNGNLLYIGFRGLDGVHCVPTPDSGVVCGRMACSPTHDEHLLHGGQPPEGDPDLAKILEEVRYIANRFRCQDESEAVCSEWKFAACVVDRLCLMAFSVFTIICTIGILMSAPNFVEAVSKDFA

For `C[C@@H](O)[C@@H]1NC(=O)[C@H]2NC(=O)[C@H](NC(=O)CN)CSSC[C@H](NC(=O)[C@H](CCCNC(=N)N)NC(=O)[C@@H]3CCCN3C(=O)[C@H](CC(=O)O)NC1=O)C(=O)N[C@@H](CCCNC(=N)N)C(=O)N[C@@H](Cc1ccc(O)c(I)c1)C(=O)N[C@@H](CCCN)C(=O)N[C@H](C(=O)N[C@H](CC(=O)N[C@@H](CCCNC(=N)N)C(=O)O)Cc1ccc(O)cc1)CSSC2(C)C`, the IC50 [1] was > 10 µM, the IC50 [2] was 0.05 nM and the IC50 [3] was > 10 µM. For the same compound, the IC50 [4] was > 10 µM, the IC50 [5] was > 10 µM and the IC50 [6] was > 10 µM. For the same compound, the IC50 [7] was > 0.333 µM, the IC50 [8] was 0.00039 µM and the IC50 [9] was > 10 µM. The IC50 [10] was > 10 µM, the IC50 [11] was > 10 µM and the Activity (Mus musculus) was “Active”. For the same compound, the IC50 [12] was > 10 µM, the IC50 [13] was > 10 µM and the IC50 [14] was > 10 µM. The IC50 [15] was > 10 µM, the IC50 [16] was 0.115 µM and the IC50 [17] was > 10 µM. The IC50 [18] was > 10 µM, the IC50 [19] was > 10 µM and the IC50 [20] was > 10 µM. The IC50 [21] was > 10 µM.

With `C[C@@H](O)[C@@H]1NC(=O)[C@H]2NC(=O)[C@H](NC(=O)CN)CSSC[C@H](NC(=O)[C@H](CCCNC(=N)N)NC(=O)[C@@H]3CCCN3C(=O)[C@H](CC(=O)O)NC1=O)C(=O)N[C@@H](CCCNC(N)=O)C(=O)N[C@@H](Cc1ccc(O)c(I)c1)C(=O)N[C@@H](CCC(N)=O)C(=O)N[C@H](C(=O)N[C@@H](Cc1ccc(O)cc1)C(=O)O)CSSC2(C)C` the IC50 [2] was 1.3 nM.

Compound `N=C(N)NCCC[C@H](NC(=O)[C@@H]1CSSC[C@@H]2NC(=O)[C@@H](NC(=O)CN)CSSC[C@H](NC(=O)[C@H](CCCNC(=N)N)NC(=O)[C@@H]3CCCN3C(=O)[C@H](CC(=O)O)NC(=O)[C@H](CO)NC2=O)C(=O)N[C@@H](CCCNC(N)=O)C(=O)N[C@@H](Cc2ccc(O)cc2)C(=O)N[C@@H](CCCNC(=N)N)C(=O)N1)C(=O)O` has an IC50 [8] of 0.00149 µM.

`C[C@@H](O)[C@@H]1NC(=O)[C@H]2NC(=O)[C@H](NC(=O)CN)CSSC[C@H](NC(=O)[C@H](CCCNC(=N)N)NC(=O)[C@@H]3CCCN3C(=O)[C@H](CC(=O)O)NC1=O)C(=O)N[C@@H](CCCNC(=N)N)C(=O)N[C@@H](Cc1ccc(O)c(I)c1)C(=O)N[C@@H](CCCN)C(=O)N[C@H](C(=O)N[C@H](CC(=O)N[C@@H](CCCNC(N)=O)C(=O)O)Cc1ccc(O)cc1)CSSC2(C)C` showed an IC50 [2] of 0.26 nM.

For `C[C@@H](O)[C@@H]1NC(=O)[C@H]2NC(=O)[C@H](NC(=O)CN)CSSC[C@H](NC(=O)[C@H](CCCNC(=N)N)NC(=O)[C@@H]3CCCN3C(=O)[C@H](CC(=O)O)NC1=O)C(=O)N[C@@H](CCCNC(=N)N)C(=O)N[C@@H](Cc1ccc(O)c(I)c1)C(=O)N[C@@H](CCCN)C(=O)N[C@H](C(=O)N[C@H](CC(=O)N[C@@H](CCC(=O)O)C(=O)O)Cc1ccc(O)cc1)CSSC2(C)C`, the IC50 [2] was 0.4 nM.
